Assay outcomes: PubChem BioAssay, several laboratories
Platelet DG rel: inhibitors of platelet dense granule secretion, primary screen, cell-based, MLPCN, human platelets | human platelet-rich plasma, SFLLRN dense granule ATP release, luminescence | inhibition, %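 (compounds screened at 7.5 µM in platelet-rich plasma)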 | actives 0.22% (n = 300,000);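 active = mean replicate score, as percent of positive control, at or above 50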
TAAR1 agonist: human TAAR1 agonists, primary screen, Fluo-8 calcium fluorescence, CHO RD-HGA16 cells | Trace amine-associated receptor 1 (Homo sapiens), Q96RJ0 | vehicle wells 0%, saturating PEA agonist 100% | activation, % at 3 µM | actives 0.99% (n = 360,000) | AID 624467, 2012;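 active = activation above the mean activation of all test compounds in the run plus 3 SD, cut at about 38% in these data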
Target sequence (Q96RJ0 whole entry, looked up): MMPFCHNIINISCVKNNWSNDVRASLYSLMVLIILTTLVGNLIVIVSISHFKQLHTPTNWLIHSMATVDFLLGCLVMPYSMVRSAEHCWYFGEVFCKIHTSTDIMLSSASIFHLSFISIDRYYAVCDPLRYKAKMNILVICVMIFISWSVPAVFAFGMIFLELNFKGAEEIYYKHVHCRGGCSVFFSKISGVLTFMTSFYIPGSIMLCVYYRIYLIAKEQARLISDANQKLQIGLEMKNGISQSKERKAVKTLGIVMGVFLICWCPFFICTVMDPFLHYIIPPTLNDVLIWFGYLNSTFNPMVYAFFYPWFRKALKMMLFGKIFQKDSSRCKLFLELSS
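Test system: RD-HGA16 (CHO) cells co-expressing Gα16 and hTAAR1 / Benchmarks: DMSO vehicle as 0%, PEA at EC100 as 100% / Repeats: no replicates (n 1) / Measure: % activation from peak over basal fluorescence ratio, DMSO-to-PEA scaled / Timing: 17-24 h plating, Fluo-8 75 min 37 °C, 30 min RT / Technique: kinetic Fluo-8 calcium fluorescence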
VLA-4 inh: inhibition in human VLA-4 binding assay, primary screen, VLA-4 allosteric modulator project, MLPCN library, flow cytometry, VLA-4 expressing cells; Integrin alpha-4 (Homo sapiens), P13612; ligand binding flow cytometry; inhibition, % (about 7 µM as worked out from the volumes in the protocol); actives 0.2% (n = 330,000); AID 2557, 2010; in the data active = inhibition above about 50%
TAAR1 antagonist: human TAAR1 antagonists, primary screen, Fluo-8 calcium fluorescence, CHO RD-HGA16 cells | Trace amine-associated receptor 1 (Homo sapiens), Q96RJ0 | antagonist | inhibition, % at 3 µM | actives 1.5% (n = 360,000);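 active = inhibition above a per-plate cutoff, the mean inhibition of test compounds on that plate plus 3 SD, cut at about 49% in these data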
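System: RD-HGA16 CHO cells with stable hTAAR1 and Gα16 | Probe or stimulus: EC80 β-phenethylamine stimulus | Dosing: 3 µM, single point | Times: Dye loading 75 min at 37 °C, then 30 min room temperature | Measured by: Fluo-8 calcium-sensitive fluorescence | Read-out basis: % inhibition of agonist calcium response | Replicates: n of 1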
Rce1 inh: yeast Rce1p protease inhibitors, primary screen, biochemical, fluorescence, cell-free homogeneous; CAAX prenyl protease 2 (Saccharomyces cerevisiae (strain ATCC 204508 / S288c)), Q03530; yeast membranes, quenched prenylated peptide cleavage fluorescence; calls only; actives 0.27% (n = 290,000); AID 2563, 2010;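 active = fall in fluorescence gain of 50% or more versus controls, with final raw signal at or below 3038400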
Target sequence (Q03530 whole entry, looked up): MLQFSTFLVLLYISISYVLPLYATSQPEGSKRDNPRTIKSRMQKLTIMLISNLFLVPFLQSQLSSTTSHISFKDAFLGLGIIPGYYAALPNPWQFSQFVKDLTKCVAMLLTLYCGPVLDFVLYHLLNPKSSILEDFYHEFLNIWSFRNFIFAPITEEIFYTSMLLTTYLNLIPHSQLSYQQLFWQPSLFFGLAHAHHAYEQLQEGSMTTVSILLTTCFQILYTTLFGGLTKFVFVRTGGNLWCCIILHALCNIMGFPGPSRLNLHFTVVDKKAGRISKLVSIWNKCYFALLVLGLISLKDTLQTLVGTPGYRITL
Of the large screens only hits and unclear results are named; the others gave an inactive call. The list is not random: actives were taken first. Their share in the collection is about 2.6%.

COc1cc(/C=N/NC(=O)c2ccccc2O)ccc1OCC(=O)Nc1ccccc1	none
Cn1cc([N+](=O)[O-])c(C(=O)Nc2nc(-c3ccc(Cl)cc3)cs2)n1	TAAR1 agonist 40, TAAR1 antagonist 67
CCN(CC)c1ccc(/C=N/NC(=O)c2ccoc2C)cc1	Platelet DG rel 67.5
Cc1cccc(C(C(=O)NC2CCCC2)N(C(=O)c2csnn2)C2CCCC2)c1 (centres undefined)	none (no result: Rce1 inh)
O=C(O)c1cccc(CSc2nc(-c3ccc(Cl)cc3)cc(C(F)(F)F)n2)c1	TAAR1 antagonist 53.7 (no result: VLA-4 inh)
Cc1ccc(C(=O)Nc2ccc(N3CCCC3)cc2)c(C)c1	none
Cc1c(C(=O)NCc2ccc(C(C)C)cc2)sc(=O)n1Cc1cccc(F)c1	TAAR1 agonist 48, TAAR1 antagonist 53 (no result: Platelet DG rel, VLA-4 inh, Rce1 inh)
Cc1nnc(N2C(=O)C(O)=C(C(=O)c3ccco3)C2c2ccc(C(C)(C)C)cc2)s1 (centres undefined)	Platelet DG rel 52
O=C(Nc1cccc(S(=O)(=O)N2CCOCC2)c1)c1ccc2c(=O)n3c(nc2c1)CCCCC3	TAAR1 antagonist 51
CCOC(=O)c1cc(C)sc1NC(=O)C(c1ccccc1)c1ccccc1	none (no result: Rce1 inh)
COCCNC(=O)C(c1ccc(C)o1)N(Cc1ccc(OC)cc1)C(=O)Cn1nnc2ccccc21 (centres undefined)	TAAR1 agonist 41
COc1ccc(-c2cc(C)nc(SCc3cccc(C(=O)O)c3)n2)cc1	none
COc1cccc(/C=N/NC(=O)c2ccoc2C)c1O	Platelet DG rel 97.6
CC1=C(C(=O)N(C)C)CC(CC(=O)NCc2cccc3ccccc23)C(=O)N1Cc1ccccc1 (centres undefined)	none (no result: Platelet DG rel, VLA-4 inh, Rce1 inh)
Oc1ccc(CN2CCCCC2)c2cccnc12	none
CCCn1c(SCC(=O)N2N=C3/C(=C/c4ccc(OC)cc4)CCCC3C2c2ccc(OC)cc2)n[nH]c1=O (centres undefined)	TAAR1 agonist 49, TAAR1 antagonist 50
Cc1ccc(C)c(Cn2nnc3c(=O)[nH]c(C4CCCN(C(=O)c5cccs5)C4)nc32)c1 (centres undefined)	none
Cc1ccc(Nc2ncnc(Cl)c2N)cc1	none (no result: Platelet DG rel, VLA-4 inh, Rce1 inh)
Cc1ccc(NC(=O)c2cnc(N3CCN(c4ccccn4)CC3)c3ccccc23)c(Br)c1	TAAR1 antagonist 72 (no result: Rce1 inh)
OCC1OC(n2cnc3c(NCc4ccccc4O)ncnc32)C(O)C1O (centres undefined)	none (no result: Platelet DG rel, VLA-4 inh, Rce1 inh)
CC(=O)Nc1ccc(Nc2cc(C)nc3c(-c4ccccc4)cnn23)cc1	TAAR1 agonist 41, TAAR1 antagonist 49 (no result: Platelet DG rel, Rce1 inh)
COc1cccc(-c2cccc(-c3nc(C(=O)NCCCN4CCOCC4)cc4c3[C@H](CCO)N(S(=O)C(C)(C)C)C4)c2)c1 (some centres undefined)	TAAR1 antagonist 52 (no result: Platelet DG rel, VLA-4 inh, Rce1 inh)
Cc1ccccc1S(=O)(=O)N(C)C[C@H]1OCc2cnnn2CCCC(=O)N([C@H](C)CO)C[C@H]1C	none (no result: Platelet DG rel, VLA-4 inh, Rce1 inh)
CCC(=O)NC(Nc1sc2c(c1C(=O)OC)CCCC2)(C(F)(F)F)C(F)(F)F	TAAR1 agonist 40, TAAR1 antagonist 64
Cc1ccc2c(c1)S(=O)(=O)N(C)C(c1ccccc1)=C2	TAAR1 antagonist 53 (no result: Platelet DG rel, VLA-4 inh, Rce1 inh)
Nc1ncnc2c1ncn2[C@@H]1O[C@H](CO)[C@@H](O)[C@H]1O	Platelet DG rel 81
CC1(C)Cc2cccc(OCC(=O)Nc3cc(S(C)(=O)=O)ccc3Cl)c2O1	none (no result: Platelet DG rel, Rce1 inh)
C/C(CC(=O)NCc1ccco1)=N\NC(=O)c1ccc([N+](=O)[O-])cc1Cl	Rce1 inh active
CC(Oc1ccc(S(=O)(=O)N2CCCC2)cc1[N+](=O)[O-])C(=O)NC1(C#N)CCCCC1 (centres undefined)	none (no result: Platelet DG rel, Rce1 inh)
Nc1nnc(-c2ccncc2)s1	Rce1 inh active
O=C(N[C@H]1/C=C\[C@@H](O)CCCC1)OCc1ccccc1	none (no result: Platelet DG rel, VLA-4 inh, Rce1 inh)
COc1cccc(C(NC(C)=O)c2nc(-c3ccncc3)cs2)c1 (centres undefined)	none (no result: Platelet DG rel, VLA-4 inh, Rce1 inh)
COc1cccc(Nc2nc(-c3ccccc3)nc3ccccc23)c1	none
COc1cccc(/C=N/NC(=O)C(=O)N/N=C/c2cccc(OC)c2O)c1O	none (no result: Platelet DG rel, VLA-4 inh, Rce1 inh)
NC(c1csc(Nc2ccc(C(=O)c3ccccc3)cc2)n1)C1CCCCC1 (centres undefined)	TAAR1 agonist 46 (no result: Platelet DG rel, VLA-4 inh, Rce1 inh)
COc1cccc(CN(C)C(=O)c2ccc(OCC(=O)Nc3cccc(C(F)(F)F)c3)c(OC)c2)c1	TAAR1 antagonist 67
C=CCOC(=O)C(C#N)c1nc2ccccc2nc1N1CCN(c2ccccc2OC)CC1 (centres undefined)	TAAR1 antagonist 49
O=C(Cn1cccc1)N1CCN(c2ccc(F)cc2)CC1	Platelet DG rel 56
Cc1ccc(C(=O)NNC(=S)NC(=O)c2ccc(Cl)cc2)cc1	TAAR1 agonist 146.4, TAAR1 antagonist 108.4
Cc1noc(C)c1NC(=O)N(C)C[C@@H]1Oc2ncc(Br)cc2C(=O)N([C@@H](C)CO)C[C@H]1C	none (no result: Platelet DG rel, VLA-4 inh, Rce1 inh)
Cc1ccc(C)c(C(=O)OCC(=O)Nc2cccc(S(=O)(=O)N3CCCCC3)c2)c1	none (no result: Platelet DG rel, Rce1 inh)
Cc1nn(CCCC(=O)Nc2cccnc2)c(C)c1[N+](=O)[O-]	none
Cc1cccc(OCC(=O)NCC(=O)N/N=C/c2c(C)[nH]c3ccccc23)c1	TAAR1 antagonist 52
COc1cc(/C=C2\C(=O)NN(c3ccccc3)C2=O)ccc1OCC(N)=O	none
Oc1ccc(C23CCCC2C2(CCCC2)c2ccc(O)cc2O3)c(O)c1 (centres undefined)	TAAR1 agonist 71, TAAR1 antagonist 99 (no result: Platelet DG rel, Rce1 inh)
CC(/C=N/NC(=O)c1ccncc1)=C\c1ccc(C(C)C)cc1	TAAR1 antagonist 49
O=C(Nc1ccc(Cl)cc1)Nc1ccc(S(=O)(=O)Nc2ncccn2)cc1	none
CC(C)CC(N)c1csc(NC(=O)Nc2ccccc2Cc2ccccc2)n1 (centres undefined)	none (no result: Platelet DG rel, VLA-4 inh, Rce1 inh)
Cc1ccc(-c2nc(N/N=C/c3cccnc3)c3ccccc3n2)cc1	Platelet DG rel 64
CC(=O)NC(C)(c1ccccc1)c1nc(-c2cccc(C#N)c2)cs1 (centres undefined)	none (no result: Platelet DG rel, VLA-4 inh, Rce1 inh)
CCc1ccc(N/C(N)=N/c2nc(CSc3ccccn3)cc(=O)[nH]2)cc1	TAAR1 antagonist 55
COc1ccc(C2C3=C(Nc4ncnn42)c2ccccc2CCC3)cc1 (centres undefined)	none
CCOc1ccc(C(=S)N2CCCC2)c(OCC)c1	none
Cc1c(C)c2ccc(OC(C)C(=O)NCCCN3CCOCC3)c(C)c2oc1=O (centres undefined)	Rce1 inh active
Cc1c(C(=O)NCc2ccc(F)cc2)sc(=O)n1Cc1ccc(C(=O)c2ccccc2)cc1	TAAR1 antagonist 54 (no result: Platelet DG rel, VLA-4 inh, Rce1 inh)
COc1ccc(CNC(=O)COC(=O)c2cc(C)oc2C)cc1	none (no result: Platelet DG rel, VLA-4 inh, Rce1 inh)
